# Measurements collected from several papers.
# Each line is one published result; the experiments were not run side by side.
# Target: RAC-beta serine/threonine-protein kinase (AKT2, Homo sapiens, UniProt P31751)
SMILES,effect on,technique,concentration,remaining binding [%]
N#Cc1ccccc1CSc1nnc2c(n1)[nH]c1ccccc12,binding,competition with immobilised ligand,10 µM,93
CCCOc1ccc([C@H]2[C@H](C(=O)O)[C@@H](c3ccc4c(c3)OCO4)CN2CC(=O)Nc2c(CC)cccc2CC)cc1,cell-free assay,competition with immobilised ligand,1 µM,100
CC(C)(C)c1ccc(-c2nc(CBr)nn2-c2cccc(O)c2)cc1,cell-free assay,competition with immobilised ligand,10 µM,70
CN(CCCC(F)(F)F)c1nccc(-c2cnn3ncccc23)n1,binding,,1 µM,75
COc1cnc(Nc2cccc(S(N)(=O)=O)c2)nc1N1CCN(c2ccccc2)C(=O)C1,binding,competition with immobilised ligand,1 µM,100
Cc1cnc(Nc2ccc(C(=O)N3CCC(N4CCCC4)CC3)cc2)nc1-c1cc2ccccc2s1,binding,competition with immobilised ligand,1 µM,83
CN(C)c1ncc(F)c(-c2cnn3ncccc23)n1,binding,,1 µM,100
COc1cnc(Nc2cccc(S(N)(=O)=O)c2)nc1N1CCN(c2ccccc2)CC1,binding,competition with immobilised ligand,1 µM,94
O=C(NCC1CCOCC1)c1n[nH]cc1NC(=O)c1c(F)cccc1F,binding,competition with immobilised ligand,1 µM,100
CN(C)c1nccc(-c2cnn3ncccc23)n1,binding,,1 µM,100
Cc1c[nH]c2nccc(Oc3c(F)cc(Nc4cc(Cl)nc(N)n4)cc3F)c12,cell-free assay,competition with immobilised ligand,0.1 µM,98
c1cnn2ncc(-c3ccnc(N4CCC45COC5)n3)c2c1,binding,,1 µM,96
CCS(=O)(=O)c1cc2cc(C[C@@](O)(CC(C)(C)c3ccc(F)cc3C(N)=O)C(F)(F)F)[nH]c2cn1,cell-free assay,competition with immobilised ligand,1 µM,93
O=C(NCCCN1CCOCC1)c1ccc(Nc2ncc(Cl)c(-c3ccc(Cl)s3)n2)cc1,binding,competition with immobilised ligand,1 µM,100
CCN1CCN(Cc2ccc(C(=O)Nc3ccc(C)c(Oc4ccc5c(c4)CC(=O)N5)c3)cc2C(F)(F)F)CC1,binding,competition with immobilised ligand,1 µM,100
CN(C)CC#Cc1ccc(OCCCc2sc(N3CCc4cccc(C(=O)Nc5nc6ccccc6s5)c4C3)nc2C(=O)O)c(F)c1,cell-free assay,competition with immobilised ligand,1 µM,100
O=C(c1ccc(Nc2ncc(Cl)c(-c3cc4ccccc4s3)n2)cc1)N1CCC(N2CCCC2)CC1,binding,competition with immobilised ligand,1 µM,88
O=C(O)[C@H]1[C@H](Cn2nnc3ccccc3c2=O)CC[C@@H]1C(=O)c1ccc(OCCC2CCOCC2)cc1,cell-free assay,competition with immobilised ligand,1 µM,88
N[C@H]1CCN(c2nccc(-c3cnn4ncccc34)n2)C1,binding,,1 µM,100
Cc1nc(N2CC[C@@H](O)C2)ncc1-c1cc(C(F)(F)F)cc2[nH]ncc12,binding,competition with immobilised ligand,1 µM,87
C[C@H]1CCN(c2nccc(-c3cnn4ncccc34)n2)C1,binding,,1 µM,100
Cc1c(NC(=O)c2cc(C(N)=O)nc3cc(F)ccc23)c(C(F)(F)F)nn1Cc1ccc(C#N)cc1,cell-free assay,competition with immobilised ligand,1 µM,98
Cc1cnn2ncc(-c3ccnc(N(C)C)n3)c2c1,binding,,1 µM,100
C[C@@H]1CN(c2ccc3ncc(-c4ccc5[nH]nc(C6CC6)c5c4)n3n2)C[C@H](C)O1,binding,competition with immobilised ligand,0.5 µM,97
